For orientation: GI50 means the concentration giving 50% growth inhibition. Lower therefore signals more potent growth inhibition. As a reminder, the TGI is the concentration giving total growth inhibition. Low values mean greater sensitivity of the cells, high ones lower sensitivity of the cells.

The results in this text go back to ChEMBL document CHEMBL1177875, “Antitumor activity of (-)-alpha-bisabolol-based thiosemicarbazones against human tumor cell lines” (2010).

Common to all, as to assay type: functional
Assay [1] has as its system MCF7. Description: Cytotoxicity against human MCF7 cells by sulforhodamine B assay. As to conditions: for CC50: read-out: LC50 (the source's name). In outline: (§1)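 Growth of the human tumor cell line was read colorimetrically with sulforhodamine B, following the NCI standard protocol, with doxorubicin as positive control. Compounds were tested at four concentrations in 10-fold dilutions (0.25 to 250). Dose-response curves gave GI50 (the concentration for 50% growth inhibition), TGI (total growth inhibition) and LC50 (50% cell death).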
On the technique in general: In SRB staining, fixed cells bind dye roughly in proportion to their protein.

Assay [2] in a line: Cytotoxicity against human NCI/ADR cells by sulforhodamine B assay. Conditions: NCI/ADR-RES; for CC50: read-out: LC50 (the source's name). In a few lines: as §1
Assay [3] in a line: Cytotoxicity against human PCO3 cells by sulforhodamine B assay. Conditions: for CC50: read-out: LC50 (the source's name). In a few lines:
as §1

The test system of assay [4] is UACC-62. Nature of the assay: Cytotoxicity against human UACC62 cells by sulforhodamine B assay. In outline:
as §1

Assay [5] deals with OVCAR-3. Nature of the assay: Cytotoxicity against human OVCAR-3 cells by sulforhodamine B assay. Conditions: for CC50: read-out: LC50 (the source's name). In outline:
as §1

The test system of assay [6] is NCI-H460. Nature of the assay: Cytotoxicity against human NCI-H460 cells by sulforhodamine B assay. As to conditions: for CC50: read-out: LC50 (the source's name). In a few lines: as §1
The test system of assay [7] is K562. Nature of the assay: Cytotoxicity against human K562 cells by sulforhodamine B assay. Conditions: for CC50: read-out: LC50 (the source's name). In outline:
as §1

Assay [8] has as its system HT-29. Description: Cytotoxicity against human HT-29 cells by sulforhodamine B assay. Conditions: for CC50: read-out: LC50 (the source's name). In outline: as §1

Take `CC1=CC[C@@H]([C@@](C)(O)CCCC(C)(C)NC(=S)N/N=C\c2ccccc2)CC1`: the GI50 in assay [1] stood at 7.72 µM; in assay [2], 6.97 µM; in assay [3], 8.47 µM; in assay [4], 12.7 µM; in assay [5], 6.97 µM; in assay [6], 38.4 µM. Besides, the GI50 in assay [7] turned out to be 0.13 µM; in assay [8] it was 9.96 µM. For the same compound, the total growth inhibition concentration (TGI) in assay [1] was 28.7 µM; in assay [2], 23.8 µM; in assay [3], 36.2 µM; in assay [4] it was 43.8 µM; in assay [5], 12.9 µM; in assay [6], > 100 µM. The results for the TGI in assay [7] and in assay [8] were 20.9 µM and 36.5 µM, respectively. Further, the CC50 in assay [1] is 60.4 µM; in assay [2], 59.9 µM; in assay [3] it was > 100 µM; in assay [5] it was 43.6 µM; in assay [6], > 100 µM; in assay [7], > 100 µM. Also, the CC50 in assay [8] amounted to 57.4 µM. The LC50 (50% cell kill) in assay [4] turned out to be 48.4 µM.
With `CC1=CC[C@@H]([C@@](C)(O)CCCC(C)(C)NC(=S)N/N=C\c2cccc(Cl)c2)CC1`, the GI50 in assay [1] was 7.35 µM; in assay [2], 7.35 µM; in assay [3], 11.2 µM; in assay [4], 7.81 µM; in assay [5], 8.27 µM; in assay [6], 44.3 µM. Further, the GI50 in assay [7] came out at 0.03 µM; in assay [8], 6.89 µM. The TGI in assay [1] was 19.5 µM; in assay [2] it was 31.9 µM; in assay [3], 37.8 µM; in assay [4], 18.1 µM; in assay [5], 26.5 µM; in assay [6] it was > 100 µM. Moreover, the TGI in assay [7] was 1.06 µM; in assay [8], 16.5 µM. Besides, the CC50 is 45.9 µM in assay [1]; > 100 µM in assay [2]; 57 µM in assay [3]; 48 µM in assay [5]; > 100 µM in assay [6]; 56.3 µM in assay [7]. For the same compound, the CC50 in assay [8] worked out at 45.9 µM. In addition, the LC50 (50% cell kill) in assay [4] was found to be 42.7 µM.
As to `CC1=CC[C@@H]([C@@](C)(O)CCCC(C)(C)NC(=S)N/N=C\c2ccc(O)cc2)CC1`, the GI50 in assay [1] turned out to be 6.23 µM; in assay [3], 6.23 µM; in assay [4], 8.87 µM; in assay [5], 6.23 µM; in assay [6] it was 1.46 µM; in assay [7], 0.6 µM. For the same compound, the GI50 in assay [8] worked out at 8.15 µM. The total growth inhibition concentration (TGI) amounted to 21.2 µM in assay [1]; 13.9 µM in assay [3]; 40.1 µM in assay [4]; 17.4 µM in assay [5]; 20.7 µM in assay [6]; 31.1 µM in assay [7]. The compound further yielded a TGI in assay [8] of 31.5 µM. The CC50 in assay [1] is 56.4 µM; in assay [2], > 100 µM; in assay [3], 50.1 µM; in assay [5] it was 54.4 µM; in assay [6], > 100 µM; in assay [7], > 100 µM. Further, the CC50 in assay [8] came out at 58.5 µM. This compound returned an LC50 (50% cell kill) in assay [4] of 55.6 µM.
For `CC1=CC[C@@H]([C@@](C)(O)CCCC(C)(C)NC(=S)NN)CC1`, the GI50 in assay [1] worked out at 15.3 µM; in assay [2], 0.76 µM; in assay [3], 26.8 µM; in assay [4], 18.5 µM; in assay [5], 17.2 µM; in assay [6], 12.8 µM. Further, the GI50 in assay [7] came out at 0.02 µM; in assay [8], 49.4 µM. Also, the TGI in assay [1] was 84.2 µM; in assay [2] it was 29 µM; in assay [3], > 100 µM; in assay [4], > 100 µM; in assay [5] it was > 100 µM; in assay [6] it was 84 µM. In addition, the TGI in assay [7] was 0.38 µM; in assay [8] it was > 100 µM. Also, the CC50 in assay [1] is > 100 µM; in assay [2], > 100 µM; in assay [3], > 100 µM; in assay [5] it was > 100 µM; in assay [6], > 100 µM; in assay [7] it was 9.58 µM. Also, in assay [8], the CC50 is > 100 µM. Further, in assay [4], the LC50 (50% cell kill) was > 100 µM.
With `CC1=CC[C@@H]([C@@](C)(O)CCCC(C)(C)NC(=S)N/N=C\c2ccccc2[N+](=O)[O-])CC1`, the GI50 in assay [1] was found to be 18.6 µM; in assay [2], 20.4 µM; in assay [3], 39.9 µM; in assay [4] it was 6.05 µM; in assay [5], 7.39 µM; in assay [6] it was 20.6 µM. In addition, the 50% growth inhibitory concentration (GI50) in assay [7] is 0.19 µM; in assay [8] it was 6.94 µM. Also, the TGI in assay [1] is > 100 µM; in assay [2], > 100 µM; in assay [3], > 100 µM; in assay [4] it was 16.6 µM; in assay [5], 16.2 µM; in assay [6], > 100 µM. The TGI in assay [7] is 7.84 µM; in assay [8], 16.8 µM. For the same compound, the CC50 in assay [1] is > 100 µM; in assay [2], > 100 µM; in assay [3], > 100 µM; in assay [5], 41.9 µM; in assay [6], > 100 µM; in assay [7], > 100 µM. Besides, the CC50 in assay [8] was 44.4 µM. In assay [4], this compound returned an LC50 (50% cell kill) of 49.3 µM.
With `CC1=CC[C@@H]([C@@](C)(O)CCCC(C)(C)NC(=S)N/N=C\c2ccccc2Cl)CC1`, the GI50 in assay [1] was 31.2 µM; in assay [2], > 100 µM; in assay [3] it was 18.8 µM; in assay [4], 53.3 µM; in assay [5], 42 µM; in assay [6], 24.6 µM. In addition, the GI50 is 0.15 µM in assay [7] and 23.7 µM in assay [8]. The TGI in assay [1], in assay [2], in assay [3], in assay [4], in assay [5] and in assay [6] was > 100 µM in each case. The TGI is 4.11 µM in assay [7] and > 100 µM in assay [8]. Besides, the CC50 in assay [1] is > 100 µM; in assay [2], > 100 µM; in assay [3], > 100 µM; in assay [5], > 100 µM; in assay [6], > 100 µM; in assay [7] it was 8.5 µM. In assay [8], the CC50 was > 100 µM. In assay [4], the LC50 (50% cell kill) is > 100 µM.
For the compound `CC1=CC[C@@H]([C@@](C)(O)CCCC(C)(C)NC(=S)N/N=C\c2ccc(C)cc2)CC1`, the GI50 in assay [1] turned out to be 7.23 µM; in assay [2], 6.51 µM; in assay [3] it was 6.75 µM; in assay [4] it was 11.6 µM; in assay [5], 6.02 µM; in assay [6], 10.1 µM. Also, the GI50 came to 0.14 µM in assay [7] and 10.4 µM in assay [8]. For the same compound, the TGI was > 100 µM in assay [1]; 30.5 µM in assay [2]; 45.7 µM in assay [3]; 39 µM in assay [4]; 11.8 µM in assay [5]; > 100 µM in assay [6]. The TGI in assay [7] turned out to be 7.95 µM; in assay [8], 80.4 µM. Further, the CC50 in assay [1] is > 100 µM; in assay [2], > 100 µM; in assay [3], > 100 µM; in assay [5], 45.3 µM; in assay [6], > 100 µM; in assay [7], > 100 µM. In addition, the CC50 in assay [8] was > 100 µM. The same compound had an LC50 (50% cell kill) in assay [4] of 52.3 µM.
